According to paper PMC12779259 (Metallomics : integrated biometal science, 2019):
≈ marks a conversion by molar mass, not a printed value.

How the values were obtained:
[1] = test system: THP-1 monocytic cells; experiment: Toxicity testing on THP-1 monocyte cells; type: cell-based, human; details: 24 h
[2] = test system: S. aureus; experiment: MIC determination against S. aureus in RPMI; type: cell-based, Staphylococcus aureus; details: for ^CuMIC (S. aureus): MIC in 50 μM copper supplemented medium
[3] = target: T1, GAPDH (Staphylococcus aureus, UniProt Q6GIL8); experiment: GAPDH activity in lysates of treated bacteria; type: cell-based; details: 30 minutes treatment; 50 µM Cu, 10 µM PZP-915, 10 µM 915+50 µM Cu
T1 sequence (Q6GIL8 1-336): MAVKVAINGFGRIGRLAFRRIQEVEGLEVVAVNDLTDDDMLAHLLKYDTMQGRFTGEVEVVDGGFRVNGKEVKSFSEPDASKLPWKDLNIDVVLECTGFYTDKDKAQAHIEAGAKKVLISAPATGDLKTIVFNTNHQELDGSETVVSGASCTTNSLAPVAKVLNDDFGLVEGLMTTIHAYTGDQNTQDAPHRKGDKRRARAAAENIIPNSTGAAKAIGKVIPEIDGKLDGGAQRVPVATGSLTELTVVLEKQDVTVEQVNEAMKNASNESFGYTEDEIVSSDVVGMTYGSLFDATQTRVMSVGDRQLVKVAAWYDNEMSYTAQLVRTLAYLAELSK
How it was run: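 After the 30 min treatment, bacteria washed to remove extracellular copper, then lysed. GAPDH activity measured in the lysates.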

[4] = test system: S. aureus strain LAC carrying pHluorin; type: cell-based, Staphylococcus aureus; details: mildly acidic medium (pH 6.2)
[5] = test system: methicillin resistant S. aureus strains; experiment: MIC against clinically isolated MRSA strains; type: cell-based, Staphylococcus aureus; details: 5 clinically isolated MRSA strains, 50 μM Cu
[6] = test system: preformed S. aureus biofilms; experiment: Biofilm eradication assay; type: cell-based, Staphylococcus aureus; details: preformed S. aureus Newman biofilms, 24 hours treatment
[7] = test system: S. aureus; experiment: Time to death assay and bactericidal activity; type: cell-based, Staphylococcus aureus; details: for mode of action (bactericidal vs bacteriostatic): CFU
[8] = Toxicity testing on THP-1 monocyte cells; type: cell-based, human; details: human, THP-1 monocytic cells
[9] = test system: S. aureus Newman; experiment: Membrane potential, DiOC2; type: cell-based, Staphylococcus aureus; details: within 30 min; 10 μM PZP-915 and/or 50 μM Cu
[10] = Determination of binding constants by UV/Vis; details: 25 uM HEPES buffer pH 7.2

Q: With CNC(=S)NN=CC=NNC(=S)NC [GTSM] as the compound, how does the “^CuIC90 (THP1)” value ([1]; IC90 in the presence of 25 μM copper) read?
A: 0.15 µM

Q: And the IC90 ([1]; read-out: IC90 (THP1), 90% inhibition relative to untreated controls, no Cu)?
A: > 10 µM

Q: What about the “^CuMIC (S. aureus)” value [2] of the same compound?
A: 0.3 µM

Q: Which “GAPDH activity in cell lysates” value [3] does the source give for Cc1nn2c(=O)cc(Cc3ccccc3)[nH]c2c1-c1ccc(Cl)cc1 [PZP-915, 5‐benzyl‐3‐(4‐chlorophenyl)‐2‐methyl‐4H,7H‐pyrazolo[1,5‐a]pyrimidin‐7‐one] here?
A: did not alter GAPDH activity

Q: What about the “change of intracellular pH” value [4] of the same compound?
A: no or only a minor impact

Q: And the “MIC against MRSA strains in comparison to S. aureus Newman” value [5]?
A: no difference

Q: And the “concentration for complete eradication of S. aureus in biofilms” value [6]?
A: 0.6 µM

Q: What about the “time to achieve complete inhibition of growth” value ([7]; 0.6 µM PZP-915 in the presence of 50 µM Cu) of the same compound?
A: 2 h

Q: And the recoverable viable bacteria ([7]; 24h treatment, 50 μM Cu added, consistent with bactericidal activity)?
A: no viable cells could be recovered

Q: And the “mode of action (bactericidal vs bacteriostatic)” value ([7]; 24h treatment, presence of 50 μM Zn)?
A: bacteriostatic

Q: And the “mode of action (bactericidal vs bacteriostatic)” value ([7]; 24h treatment, standard medium, absence of Cu)?
A: bacteriostatic

Q: What about the “Cu concentration required to display similar potency” value ([7]; dose-matrix, 0.6 µM PZP-915) of the same compound?
A: 50 µM

Q: What about the “Cu concentration required to exert potent antibacterial properties” value ([7]; dose-matrix, 10 µM PZP-915) of the same compound?
A: 1.25 µM

Q: What about the IC90 at 24 h [8] of the same compound?
A: > 40 µM

Q: And the “activity in medium supplemented with both Cu and BCS” value ([2]; 50 μM Cu, 500 μM BCS)?
A: about the same as in standard medium

Q: And the “effect of Fe on activity” value ([2]; 50 μM Fe supplemented medium)?
A: no effect

Q: What about the “improvement of activity by Zn in comparison to standard medium” value ([2]; 50 μM Zn supplemented medium) of the same compound?
A: 4 fold

Q: And the “impact of BCS addition to standard medium on activity” value ([2]; 500 μM BCS, no Cu supplementation)?
A: no impact

Q: And the “^CuMIC (S. aureus)” value [2]?
A: 0.6 µM

Q: And the MIC ([2]; Staphylococcus aureus, read-out: MIC (S. aureus))?
A: 5 µM (≈ 1.75 µg/mL)

Q: And the “effect on membrane potential (DiOC2(3) red/green ratio)” value [9]?
A: decreased the membrane potential, although to a much lesser extent

Q: And the “binding constant, 1st order reaction of copper binding” value [10]?
A: 3.8×10^5 Lmol^−1

Q: What about the “binding constant, 2nd order complex with copper” value [10] of the same compound?
A: 6.18 Lmol^−1

Q: And the “binding constant, 3rd order complex with copper” value [10]?
A: 47.65 Lmol^−1

Q: With “Carbonyl cyanide m-chlorophenyl hydrazine [CCCP, reference compound]” as the compound, how does the “change of intracellular pH” value [4] read?
A: almost instantaneous pH drop

Q: Which “concentration up to which no toxicity to S. aureus was observed” value ([2]; metal alone) does the source give for Iron here?
A: > 3.2 mM
